Laboratory results as given in ChEMBL document CHEMBL1629439, “High-throughput identification of antibacterials against methicillin-resistant Staphylococcus aureus (MRSA) and the transglycosylase” (Bioorg Med Chem, 2010).
In brackets after ≈: the same amount, converted by molar mass.

Columns and labels:
[1] = test system: Staphylococcus aureus; assay: Antimicrobial activity against oxacillin- and methicillin-resistant Staphylococcus aureus isolate Sa-OXA-R2 after 18 to 24 hrs by alamar blue assay; format: functional
Method in brief: (§1)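 Broth microdilution per NCCLS standard, Mueller-Hinton broth, 8-point twofold dilutions; exponentially growing cells at 5 10^5 cells/ml with compound, 18–24 h at 37 C; 20% Alamar blue added, fluorescence read; MIC90 taken as lowest concentration preventing at least 90% growth.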

[2] = test system: Acinetobacter baumannii; assay: Antimicrobial activity against Acinetobacter baumannii ATCC 49139 after 18 to 24 hrs by alamar blue assay; format: functional; conditions: Acinetobacter baumannii, ATCC 49139; read-out: MIC
Method in brief: (§2)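 Broth microdilution per NCCLS in Mueller-Hinton broth, 8-point twofold dilutions, 384-well format. Exponential-phase cells at 5 × 10^5 cells/ml incubated with compound 18–24 h at 37 °C, then 20% Alamar blue added and fluorescence read. MIC90 taken as the lowest concentration preventing at least 90% bacterial growth.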

[3] = test system: Escherichia coli; assay: Antimicrobial activity against Escherichia coli ATCC […] after 18 to 24 hrs by alamar blue assay; format: functional; conditions: Escherichia coli; read-out: MIC; method in brief: as §2
[4] = test system: Serratia marcescens; assay: Antimicrobial activity against Serratia marcescens ATCC 14756 after 18 to 24 hrs by alamar blue assay; format: functional; conditions: Serratia marcescens, ATCC 14756; read-out: MIC; method in brief: as §2
[5] = test system: Pseudomonas aeruginosa; assay: Antimicrobial activity against Pseudomonas aeruginosa ATCC 25619 after 18 to 24 hrs by alamar blue assay; format: functional; conditions: Pseudomonas aeruginosa, ATCC 25619; read-out: MIC; method in brief: as §2
[6] = test system: Stenotrophomonas maltophilia; assay: Antimicrobial activity against Stenotrophomonas maltophilia ATCC 13637 after 18 to 24 hrs by alamar blue assay; format: functional; conditions: Stenotrophomonas maltophilia, ATCC 13637; read-out: MIC; method in brief: as §2
[7] = test system: Staphylococcus aureus; assay: Antimicrobial activity against methicillin-resistant Staphylococcus aureus isolate NTUH4722 after 18 to 24 hrs by alamar blue assay; format: functional; method in brief: as §1
[8] = test system: Staphylococcus aureus; assay: Antimicrobial activity against methicillin-resistant Staphylococcus aureus ATCC 33592 after 18 to 24 hrs by alamar blue assay; format: functional; conditions: Staphylococcus aureus, ATCC 33592; read-out: MIC; method in brief: as §1
[9] = test system: Staphylococcus aureus; assay: Antimicrobial activity against Staphylococcus aureus ATCC 29213 after 18 to 24 hrs by alamar blue assay
[10] = test system: Bacillus subtilis; assay: Antimicrobial activity against Bacillus subtilis ATCC 23857 after 18 to 24 hrs by alamar blue assay; format: functional; method in brief: as §2
[11] = test system: Mycolicibacterium smegmatis; assay: Antimicrobial activity against Mycobacterium smegmatis BCRC 11565 after 18 to 24 hrs by alamar blue assay; format: functional; conditions: Mycolicibacterium smegmatis, BCRC 11565; read-out: MIC; method in brief: as §2

| SMILES | MIC [1] [µg/mL] | MIC [2] [µg/mL] | MIC [3] [µg/mL] | MIC [4] [µg/mL] | MIC [5] [µg/mL] | MIC [6] [µg/mL] | MIC [7] [µg/mL] | MIC [8] [µg/mL] | MIC [9] [µg/mL] | MIC [10] [µg/mL] | MIC [11] [µg/mL] |
| --- | --- | --- | --- | --- | --- | --- | --- | --- | --- | --- | --- |
| CCc1cc(O)nc(N2NC(C)=CC2NC(=O)c2ccccc2Cl)n1 (stereo not given) | 1.2 (≈ 3.34 µM) | > 256 | > 256 | > 256 | > 256 | > 256 | 1.2 (≈ 3.34 µM) | 1.2 (≈ 3.34 µM) | 1.2 (≈ 3.34 µM) | 0.25 (≈ 0.695 µM) | 0.25 (≈ 0.695 µM) |
| COC(=O)c1ccccc1NC(=O)c1ccc([N+](=O)[O-])o1 | 2 (≈ 6.89 µM) | 12 (≈ 41.3 µM) | 256 (≈ 882 µM) | 32 (≈ 110 µM) | 128 (≈ 441 µM) | 32 (≈ 110 µM) | 4 (≈ 13.8 µM) | 0.5 (≈ 1.72 µM) | 8 (≈ 27.6 µM) | 0.06 (≈ 0.207 µM) | 0.5 (≈ 1.72 µM) |
| O=C(Nc1nnc(-c2ccc(Cl)cc2)o1)c1cccc(C(F)(F)F)c1 | 0.125 (≈ 0.34 µM) | > 256 | > 256 | > 256 | > 256 | > 256 | 0.125 (≈ 0.34 µM) | 0.5 (≈ 1.36 µM) | 1 (≈ 2.72 µM) | 0.5 (≈ 1.36 µM) | 0.5 (≈ 1.36 µM) |
| Cc1c(CC(=O)O)c(=O)oc2c(C)c3occ(-c4ccc(Br)cc4)c3cc12 | 2 (≈ 4.68 µM) | > 256 | > 256 | > 256 | > 256 | > 256 | 16 (≈ 37.4 µM) | 2 (≈ 4.68 µM) | 2 (≈ 4.68 µM) | > 64 | 1 (≈ 2.34 µM) |
| CCC1Sc2ccc(S(=O)(=O)Nc3cc(Cl)ccc3C)cc2NC1=O (stereo not given) | 16 (≈ 40.3 µM) | > 256 | > 256 | > 256 | > 256 | > 256 | 16 (≈ 40.3 µM) | > 64 | 4 (≈ 10.1 µM) | < 0.03 | > 64 |
| Cc1c(CC(=O)N[C@@H](CCCNC(N)=O)C(=O)O)c(=O)oc2c(C)c3occ(-c4ccc(Cl)cc4)c3cc12 | 2.5 (≈ 4.63 µM) | > 256 | > 256 | > 256 | > 256 | > 256 | 2.5 (≈ 4.63 µM) | 2.5 (≈ 4.63 µM) | 1.25 (≈ 2.31 µM) | > 64 | 1 (≈ 1.85 µM) |
| O=C1c2cc([N+](=O)[O-])cc3cc([N+](=O)[O-])cc(c23)C(=O)N1c1cccc2ccccc12 | 0.125 (≈ 0.302 µM) | > 256 | > 256 | > 256 | > 256 | > 256 | 0.125 (≈ 0.302 µM) | 2.5 (≈ 6.05 µM) | 1.25 (≈ 3.02 µM) | 4 (≈ 9.68 µM) | 4 (≈ 9.68 µM) |
| CCOc1ccccc1N(C)S(=O)(=O)c1ccc2c(c1)NC(=O)C(C)S2 (stereo not given) | > 64 | > 256 | > 256 | > 256 | > 256 | > 256 | 8 (≈ 20.4 µM) | 8 (≈ 20.4 µM) | 4 (≈ 10.2 µM) | < 0.03 | > 64 |
| Cc1c(CC(=O)N[C@@H](C(=O)O)c2ccccc2)c(=O)oc2c(C)c3occ(-c4ccc(Cl)cc4)c3cc12 | 2.5 (≈ 4.85 µM) | > 256 | > 256 | > 256 | > 256 | > 256 | 2.5 (≈ 4.85 µM) | 2.5 (≈ 4.85 µM) | 2.5 (≈ 4.85 µM) | > 64 | 1 (≈ 1.94 µM) |
| O=C(Nc1cccc(-c2nc3ncccc3o2)c1)c1ccc([N+](=O)[O-])o1 | 2 (≈ 5.71 µM) | 12 (≈ 34.3 µM) | 256 (≈ 731 µM) | 32 (≈ 91.4 µM) | 128 (≈ 365 µM) | 32 (≈ 91.4 µM) | 2 (≈ 5.71 µM) | 4 (≈ 11.4 µM) | 4 (≈ 11.4 µM) | 0.06 (≈ 0.171 µM) | 0.5 (≈ 1.43 µM) |
| O=C(Nc1nnc(-c2ccc(F)cc2)o1)c1ccc(Cl)s1 | 1.2 (≈ 3.71 µM) | > 256 | > 256 | > 256 | > 256 | > 256 | 1.2 (≈ 3.71 µM) | 1.2 (≈ 3.71 µM) | 1.2 (≈ 3.71 µM) | 0.5 (≈ 1.54 µM) | 0.5 (≈ 1.54 µM) |
| Cc1c(CC(=O)NCCCC(=O)O)c(=O)oc2c(C)c3occ(-c4ccc(Cl)cc4)c3cc12 | 2.5 (≈ 5.34 µM) | > 256 | > 256 | > 256 | > 256 | > 256 | 2.5 (≈ 5.34 µM) | 2.5 (≈ 5.34 µM) | 2.5 (≈ 5.34 µM) | > 64 | 1 (≈ 2.14 µM) |
| Cc1ccc(NS(=O)(=O)c2ccc3c(c2)NC(=O)C(C)S3)c(C)c1 (stereo not given) | > 64 | > 256 | > 256 | > 256 | > 256 | > 256 | 4 (≈ 11 µM) | 32 (≈ 88.3 µM) | 2 (≈ 5.52 µM) | < 0.03 | > 64 |
| NC(=O)c1ccsc1NC(=O)c1ccc([N+](=O)[O-])o1 | 0.25 (≈ 0.889 µM) | 12 (≈ 42.7 µM) | 256 (≈ 910 µM) | 32 (≈ 114 µM) | 128 (≈ 455 µM) | 32 (≈ 114 µM) | 0.25 (≈ 0.889 µM) | 0.25 (≈ 0.889 µM) | 2 (≈ 7.11 µM) | 0.06 (≈ 0.213 µM) | 0.5 (≈ 1.78 µM) |
| O=C(Nc1nnc(-c2ccc(Br)cc2)o1)c1cccc(C(F)(F)F)c1 | 0.125 (≈ 0.303 µM) | > 256 | > 256 | > 256 | > 256 | > 256 | 0.5 (≈ 1.21 µM) | 1 (≈ 2.43 µM) | 1 (≈ 2.43 µM) | 0.5 (≈ 1.21 µM) | 0.5 (≈ 1.21 µM) |
| O=C(Nc1ccc(-c2nc3ccccc3[nH]2)cc1)c1ccc([N+](=O)[O-])o1 | 4 (≈ 11.5 µM) | 12 (≈ 34.5 µM) | 256 (≈ 735 µM) | 32 (≈ 91.9 µM) | 128 (≈ 367 µM) | 32 (≈ 91.9 µM) | 8 (≈ 23 µM) | 0.25 (≈ 0.718 µM) | 0.125 (≈ 0.359 µM) | 0.06 (≈ 0.172 µM) | 0.5 (≈ 1.44 µM) |
| CCc1ccccc1NS(=O)(=O)c1ccc2c(c1)NCC(C)C(=O)S2 (stereo not given) | > 64 | > 256 | > 256 | > 256 | > 256 | > 256 | 4 (≈ 10.6 µM) | 2 (≈ 5.31 µM) | 2 (≈ 5.31 µM) | < 0.03 | > 64 |
| CSC[C@H](NC(=O)Cc1c(C)c2cc3c(-c4ccc(Cl)cc4)coc3c(C)c2oc1=O)C(=O)O | 2.5 (≈ 5 µM) | > 256 | > 256 | > 256 | > 256 | > 256 | 2.5 (≈ 5 µM) | 1.25 (≈ 2.5 µM) | 2.5 (≈ 5 µM) | > 64 | 1 (≈ 2 µM) |
| NC(=O)c1oc2ccccc2c1NC(=O)c1ccc([N+](=O)[O-])o1 | 2 (≈ 6.34 µM) | 12 (≈ 38.1 µM) | 256 (≈ 812 µM) | 32 (≈ 102 µM) | 128 (≈ 406 µM) | 32 (≈ 102 µM) | 0.5 (≈ 1.59 µM) | 0.5 (≈ 1.59 µM) | 2 (≈ 6.34 µM) | 0.06 (≈ 0.19 µM) | 0.5 (≈ 1.59 µM) |
| O=C(Nc1cc(Cl)ccc1Cl)c1cc(Br)cc(Br)c1O | 0.5 (≈ 1.14 µM) | 16 (≈ 36.4 µM) | 8 (≈ 18.2 µM) | 16 (≈ 36.4 µM) | 16 (≈ 36.4 µM) | 16 (≈ 36.4 µM) | 0.5 (≈ 1.14 µM) | 1 (≈ 2.27 µM) | 1 (≈ 2.27 µM) | < 0.03 | 0.5 (≈ 1.14 µM) |
| CCN1C(=O)/C(=C/c2ccc([N+](=O)[O-])o2)SC1=S | 0.25 (≈ 0.879 µM) | > 256 | 16 (≈ 56.3 µM) | > 256 | 2 (≈ 7.03 µM) | > 256 | 0.125 (≈ 0.44 µM) | 0.5 (≈ 1.76 µM) | 0.5 (≈ 1.76 µM) | < 0.03 | 1 (≈ 3.52 µM) |
| Cc1c(CC(=O)NCCC(=O)O)c(=O)oc2c(C)c3occ(-c4ccc(Cl)cc4)c3cc12 | 2.5 (≈ 5.51 µM) | > 256 | > 256 | > 256 | > 256 | > 256 | 2.5 (≈ 5.51 µM) | 1.25 (≈ 2.75 µM) | 2.5 (≈ 5.51 µM) | > 64 | 1 (≈ 2.2 µM) |
| O=C(Nc1nnc(-c2cccc(Br)c2)o1)c1ccc(F)cc1 | 1.5 (≈ 4.14 µM) | > 256 | > 256 | > 256 | > 256 | > 256 | 1.5 (≈ 4.14 µM) | 1.5 (≈ 4.14 µM) | 3 (≈ 8.28 µM) | 0.5 (≈ 1.38 µM) | 0.5 (≈ 1.38 µM) |
| O=C1c2cccc3c([N+](=O)[O-])ccc(c23)C(=O)N1Cc1cccnc1 | 8 (≈ 24 µM) | > 256 | > 256 | > 256 | > 256 | > 256 | 8 (≈ 24 µM) | 2 (≈ 6 µM) | 8 (≈ 24 µM) | 4 (≈ 12 µM) | 4 (≈ 12 µM) |
| O=c1c2ccccc2nc(/C=C/c2ccc([N+](=O)[O-])o2)n1CCCO | 2 (≈ 5.86 µM) | > 256 | 16 (≈ 46.9 µM) | > 256 | 2 (≈ 5.86 µM) | > 256 | 2 (≈ 5.86 µM) | 2 (≈ 5.86 µM) | 2 (≈ 5.86 µM) | < 0.03 | 1 (≈ 2.93 µM) |
